In ChEMBL document CHEMBL4007430, “Synthesis and Cytostatic and Antiviral Profiling of Thieno-Fused 7-Deazapurine Ribonucleosides” (J Med Chem, 2017):

Assays:
CCRF-CEM [1] = assay: Inhibition of RNA synthesis in human CCRF-CEM cells assessed as decrease in BrU incorporation by measuring synthesized RNA levels at IC50 after 24 hrs by propidium iodide staining-based flow cytometric method (reference value: 53.09%); assay type: functional
Hepatitis C virus [2] = assay: Anti-HCV activity against Hepatitis C virus genotype 2a infected in human Huh7 replicon cells after 96 hrs by luciferase reporter gene assay; assay type: functional, cell-based, Hepacivirus hominis; conditions: Huh-7, 96 h
CCRF-CEM [3] = assay: Cell cycle arrest in human CCRF-CEM cells assessed as accumulation at G2/M phase at IC50 after 24 hrs by propidium iodide staining-based flow cytometric analysis (reference value: 14.70%); assay type: functional
U2OS = assay: Cytotoxicity against human U2OS cells assessed as cell growth inhibition after 72 hrs by MTS assay; assay type: functional, cell-based
MRC5 = assay: Cytotoxicity against human MRC5 cells assessed as cell growth inhibition after 72 hrs by MTS assay; assay type: cell-based; conditions: MRC5, 72 h
Outline: (§1)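 Cells were exposed to compound for 3 days, then stained with MTS as a quantitative metabolic read-out. IC50 is the concentration that inhibits cell growth by 50%.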

CCRF-CEM [4] = assay: Cell cycle arrest in human CCRF-CEM cells assessed as accumulation at G0/G1 phase at 5 times IC50 after 24 hrs by propidium iodide staining-based flow cytometric analysis (reference value: 41.11%); assay type: functional
CCRF-CEM [5] = assay: Induction of apoptosis in human CCRF-CEM cells assessed as accumulation at subG1 phase at IC50 after 24 hrs by propidium iodide staining-based flow cytometric analysis (reference value: 2.32%); assay type: functional
HeLa S3 = assay: Cytotoxicity against human HeLaS3 cells assessed as reduction in cell viability after 72 hrs by XTT assay; assay type: functional, cell-based; conditions: HeLa S3, 72 h
Outline: (§2)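 Cells were incubated with compound for 3 days. Viability was then measured with the XTT tetrazolium assay.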

CCRF-CEM [6] = assay: Cell cycle arrest in human CCRF-CEM cells assessed as accumulation at S phase at IC50 after 24 hrs by propidium iodide staining-based flow cytometric analysis (reference value: 44.20%); assay type: functional
BJ = assay: Cytotoxicity against human BJ cells assessed as cell growth inhibition after 72 hrs by MTS assay; assay type: cell-based; outline: as §1
CCRF-CEM [7] = assay: Inhibition of DNA synthesis in human CCRF-CEM cells assessed as decrease in BrdU incorporation by measuring synthesized DNA levels at IC50 after 24 hrs by propidium iodide staining-based flow cytometric analysis (reference value: 52.66%); assay type: functional
A549 = assay: Cytotoxicity against human A549 cells assessed as cell growth inhibition after 72 hrs by MTS assay; assay type: functional, cell-based; conditions: A549, 72 h; outline: as §1
CCRF-CEM [8] = assay: Induction of apoptosis in human CCRF-CEM cells assessed as accumulation at subG1 phase at 5 times IC50 after 24 hrs by propidium iodide staining-based flow cytometric analysis (reference value: 2.32%); assay type: functional
HepG2 = assay: Cytotoxicity against human HepG2 cells assessed as reduction in cell viability after 72 hrs by XTT assay; assay type: functional, cell-based; conditions: HepG2, 72 h; outline: as §2
[9] = Cytotoxicity against human K562-TAX cells assessed as cell growth inhibition after 72 hrs by MTS assay; assay type: functional, cell-based; outline: as §1
CCRF-CEM [10] = assay: Cytotoxicity against human CCRF-CEM cells assessed as cell growth inhibition after 72 hrs by MTS assay
HCT-116 [11] = assay: Cytotoxicity against human HCT116 cells assessed as cell growth inhibition after 72 hrs by MTS assay; assay type: functional, cell-based; conditions: HCT-116, 72 h; outline: as §1
Hepatitis C virus [12] = assay: Anti-HCV activity against Hepatitis C virus genotype 1b infected in human Huh7 replicon cells after 96 hrs by luciferase reporter gene assay; assay type: functional, cell-based, Hepacivirus hominis; conditions: Huh-7, 96 h
HCT-116 [13] = assay: Cytotoxicity against p53 deficient human HCT116 cells assessed as cell growth inhibition after 72 hrs by MTS assay; assay type: functional, cell-based; conditions: HCT-116, 72 h; outline: as §1
CCRF-CEM [14] = assay: Inhibition of mitosis in human CCRF-CEM cells assessed as pH3Ser10 positive cells at IC50 after 24 hrs by flow cytometric analysis (reference value: 1.74%); assay type: functional
CCRF-CEM [15] = assay: Inhibition of RNA synthesis in human CCRF-CEM cells assessed as decrease in BrU incorporation by measuring synthesized RNA levels at 5 times IC50 after 24 hrs by propidium iodide staining-based flow cytometric method (reference value: 53.09%); assay type: functional
CCRF-CEM [16] = assay: Cell cycle arrest in human CCRF-CEM cells assessed as accumulation at G0/G1 phase at IC50 after 24 hrs by propidium iodide staining-based flow cytometric analysis (reference value: 41.11%); assay type: functional
CCRF-CEM [17] = assay: Inhibition of mitosis in human CCRF-CEM cells assessed as pH3Ser10 positive cells at 5 times IC50 after 24 hrs by flow cytometric analysis (reference value: 1.74%); assay type: functional
CCRF-CEM [18] = assay: Cell cycle arrest in human CCRF-CEM cells assessed as accumulation at S phase at 5 times IC50 after 24 hrs by propidium iodide staining-based flow cytometric analysis (reference value: 44.20%); assay type: functional
CCRF-CEM [19] = assay: Inhibition of DNA synthesis in human CCRF-CEM cells assessed as decrease in BrdU incorporation by measuring synthesized DNA levels at 5 times IC50 after 24 hrs by propidium iodide staining-based flow cytometric analysis (reference value: 52.66%); assay type: functional
CCRF-CEM [20] = assay: Cell cycle arrest in human CCRF-CEM cells assessed as accumulation at G2/M phase at 5 times IC50 after 24 hrs by propidium iodide staining-based flow cytometric analysis (reference value: 14.70%); assay type: functional
K562 = assay: Cytotoxicity against human K562 cells assessed as cell growth inhibition after 72 hrs by MTS assay; assay type: functional, cell-based; conditions: K562, 72 h; outline: as §1
[21] = Cytotoxicity against mrp-1/mdr-1 overexpressing human CEM-DNR-bulk cells assessed as cell growth inhibition after 72 hrs by MTS assay; assay type: functional, cell-based
Outline: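 Cells were exposed to compound for 3 days, then stained with MTS as a quantitative metabolic read-out.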

CCRF-CEM [22] = assay: Inhibition of mitosis in human CCRF-CEM cells assessed as pH3Ser10 positive cells after 24 hrs by flow cytometric analysis; assay type: functional, cell-based
[23] = Cytotoxicity against human HuH7 cells; assay type: cell-based, Huh-7
HL-60 = assay: Cytotoxicity against human HL60 cells assessed as reduction in cell viability after 72 hrs by XTT assay; assay type: functional, cell-based; conditions: HL-60, 72 h; outline: as §2
[24] = Drug level in human HCT116 cells at 10 umol/L measured per 5 x 10^5 cells after 1 hr by UPLC-MS/MS analysis; assay type: ADME, cell-based; conditions: hct-116, 1 h, 10 µM
[25] = Drug level in human BJ cells at 1 umol/L measured per 5 x 10^5 cells after 3 hrs by UPLC-MS/MS analysis; assay type: ADME, cell-based; conditions: 1 µM
[26] = Drug level in human HCT116 cells at 1 umol/L measured per 5 x 10^5 cells after 1 hr by UPLC-MS/MS analysis; assay type: ADME, cell-based; conditions: hct-116, 1 h, 1 µM
[27] = Drug level in human BJ cells at 10 umol/L measured per 5 x 10^5 cells after 1 hr by UPLC-MS/MS analysis; assay type: ADME, cell-based; conditions: 10 µM
[28] = Drug level in human BJ cells at 10 umol/L measured per 5 x 10^5 cells after 3 hrs by UPLC-MS/MS analysis; assay type: ADME, cell-based; conditions: 10 µM
[29] = Drug level in human HCT116 cells at 10 umol/L measured per 5 x 10^5 cells after 3 hrs by UPLC-MS/MS analysis; assay type: ADME, cell-based; conditions: hct-116, 3 h, 10 µM
[30] = Drug level in human HCT116 cells at 1 umol/L measured per 5 x 10^5 cells after 3 hrs by UPLC-MS/MS analysis; assay type: ADME, cell-based; conditions: hct-116, 3 h, 1 µM

SMILES | BrU+ cells (%) (CCRF-CEM [1]) | EC50 (Hepatitis C virus [2]) | Activity (CCRF-CEM [3]) | IC50 (U2OS) | IC50 (MRC5) | Activity (CCRF-CEM [4]) | Activity (CCRF-CEM [5]) | IC50 (HeLa S3) | Activity (CCRF-CEM [6]) | IC50 (BJ) | BrdU+ cells (%) (CCRF-CEM [7]) | IC50 (A549) | Activity (CCRF-CEM [8]) | IC50 (HepG2) | IC50 [9] | IC50 (CCRF-CEM [10]) | IC50 (HCT-116 [11]) | EC50 (Hepatitis C virus [12]) | IC50 (HCT-116 [13]) | pH3Ser10+ cells (%) (CCRF-CEM [14]) | further results
Cc1ncnc2c1c1ccsc1n2[C@@H]1O[C@H](CO)[C@@H](O)[C@H]1O | 38.29% | 240 nM | 13.76% | 560 nM | > 50000 nM | 35.09% | 2.35% | 570 nM | 45.57% | > 50000 nM | 54.48% | 720 nM | 3.83% | 470 nM | 47600 nM | 30 nM | 400 nM | 60 nM | 330 nM | 1.37% | BrU+ cells (%) (CCRF-CEM [15]): 18.84%; Activity (CCRF-CEM [16]): 40.67%; pH3Ser10+ cells (%) (CCRF-CEM [17]): 1.37%; Activity (CCRF-CEM [18]): 51.16%; BrdU+ cells (%) (CCRF-CEM [19]): 54.08%; Activity (CCRF-CEM [20]): 13.74%; IC50 (K562): 460 nM; IC50 [21]: 33900 nM; Activity (CCRF-CEM [22]): Dose-dependent effect; CC50 [23]: > 44400 nM; IC50 (HL-60): 370 nM
Cc1ncnc2c1c1sccc1n2[C@@H]1O[C@H](CO)[C@@H](O)[C@H]1O | 33.92% | 60 nM | 12.41% | 200 nM | 1660 nM | 28.72% | 13.5% | 720 nM | 57.85% | 150 nM | 50.76% | 210 nM | 16.72% | 440 nM | 720 nM | 20 nM | 50 nM | 110 nM | 70 nM | 0.89% | BrU+ cells (%) (CCRF-CEM [15]): 47.83%; Activity (CCRF-CEM [16]): 29.74%; pH3Ser10+ cells (%) (CCRF-CEM [17]): 3.55%; Activity (CCRF-CEM [18]): 56.18%; BrdU+ cells (%) (CCRF-CEM [19]): 60.89%; Activity (CCRF-CEM [20]): 15.1%; IC50 (K562): 140 nM; IC50 [21]: > 50000 nM; Activity (CCRF-CEM [22]): Dose-dependent effect; CC50 [23]: > 44400 nM; IC50 (HL-60): 210 nM
CSc1ncnc2c1c1ccsc1n2[C@@H]1O[C@H](CO)[C@@H](O)[C@H]1O | 37.25% | 800 nM | 11.83% | 350 nM | 46000 nM | 33.16% | 2.79% | 300 nM | 47.81% | 6900 nM | 52.99% | 800 nM | 3.53% | 680 nM | > 50000 nM | 200 nM | 200 nM | 130 nM | 270 nM | 1.36% | Drug uptake [24]: 320.7 pmol; Drug uptake [25]: 253.6 pmol; Drug uptake [26]: 278.5 pmol; BrU+ cells (%) (CCRF-CEM [15]): 23.92%; Drug uptake [27]: 331.6 pmol; Drug uptake [28]: 633.7 pmol; Activity (CCRF-CEM [16]): 40.36%; pH3Ser10+ cells (%) (CCRF-CEM [17]): 1.13%; Activity (CCRF-CEM [18]): 53.26%; BrdU+ cells (%) (CCRF-CEM [19]): 56.64%; Drug uptake [29]: 444 pmol; Activity (CCRF-CEM [20]): 13.58%; IC50 (K562): 510 nM; IC50 [21]: > 50000 nM; Activity (CCRF-CEM [22]): Dose-dependent effect; CC50 [23]: > 44400 nM; IC50 (HL-60): 860 nM; Drug uptake [30]: 293.6 pmol
